Measured values pooled from the literature.
Protocols differ between the studies behind these lines.
Effect on: cell growth or viability

C/C1=C/C(=O)O[C@@H]2C[C@@H](CC[C@H](C)/C=C\C=C\CC1)O[C@@](O)([C@@H]1CSC(=O)N1Cc1ccccc1)C2 — IC50 (MDA-MB-231; MTT; 72 h): 2.72 µM
O=C(O)CCn1cc(C(=O)c2ccc(F)cc2)c2cc(-c3ccc(N4CCNCC4)nc3)cnc21 — viability (MRC5; MTT; 10 µM, 48 h): 77.7%
Cl.O[C@]12C=C(c3nccc4c3[nH]c3ccccc34)[C@@H]3CCN(CCCC/C=C\CC1)C[C@@]31C[C@@H]3/C=C\CCCCN3[C@H]12 — IC50 (LLC-PK11; neutral red; 48 h): 0.69 µg/mL
COc1cccc2c1C(=O)c1c(O)c3c(c(O)c1C2=O)C[C@@](O)(C(=O)CO)C[C@@H]3O[C@H]1C[C@H](N)[C@H](O)[C@H](C)O1 — IC50 (LLC-PK11; 48 h): 0.9 µg/mL
COc1ccc(C(=O)c2c[nH]c3ncc(-c4ccc(N5CCNCC5)nc4)cc23)cc1 — viability (MRC5; MTT; 10 µM, 48 h): 99.2%
N.N.[Cl][Pt][Cl] — IC50 (BEL-7404; MTT; 48 h): 13.1 µM
N.N.[Cl][Pt][Cl] — GI50 (MDA-MB-231; MTT; 72 h): 4.18 µM
O=C(c1ccc(F)cc1)c1c[nH]c2ncc(-c3ccnc(N4CCOCC4)c3)cc12 — viability (MRC5; MTT; 10 µM, 48 h): 89.4%
CCN1C(=O)SCC1C1(OC)CC2CC(CCC(C)C=CC=CCCC(C)=CC(=O)O2)O1 (stereo not drawn) — IC50 (MDA-MB-231; MTT; 72 h): > 50 µM
COc1ccc(C(=O)c2c[nH]c3ncc(-c4ccc(N5CCN(S(C)(=O)=O)CC5)nc4)cc23)cc1 — viability (MRC5; MTT; 10 µM, 48 h): 70.1%
CCN1C(=O)SC[C@H]1[C@@]1(O)C[C@H]2C[C@@H](CC[C@H](C)/C=C\C=C\CC/C(C)=C\C(=O)O2)O1 — IC50 (MDA-MB-231; MTT; 72 h): 7.19 µM
COc1c2c(cc3c1OCO3)[C@]13C=C[C@H](OC)C[C@@H]1[N@](C2)C[C@H]3OC(=O)c1ccco1 — IC50 (MRC5; WST-1): > 10 µM
